Screens deposited in PubChem BioAssay by several laboratories.
MBD2 inh – MBD2-methylated oligo binding inhibition; AID 686964; Q9UBB5; actives 0.31% (n = 370,000); inhibition, % at 4.4 µM; TR-FRET, MBD2 binding to methylated oligonucleotide; in the data active means inhibition above about 13%
CASP6 VEID inh – caspase-6 (human) enzyme inhibition; purified caspase-6, Z-VEID-R110 cleavage fluorescence; actives 0.53% (n = 350,000); AID 686996; P55212; inhibition, % at 12.5 µM;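 active means mean inhibition across replicates at least about 35%, with every replicate also reaching that limit, limit read from the data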
Target sequence (P55212 24-179 limits assumed): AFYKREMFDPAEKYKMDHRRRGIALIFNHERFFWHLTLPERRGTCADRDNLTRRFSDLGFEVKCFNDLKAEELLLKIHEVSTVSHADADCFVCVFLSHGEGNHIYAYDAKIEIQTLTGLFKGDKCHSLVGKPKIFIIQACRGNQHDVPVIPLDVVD
Target sequence (P55212 194-293 limits assumed): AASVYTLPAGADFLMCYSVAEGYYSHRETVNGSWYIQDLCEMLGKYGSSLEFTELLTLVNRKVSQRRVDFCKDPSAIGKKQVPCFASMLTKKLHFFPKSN
TDP2 inh – blocks human TDP2 phosphodiesterase activity. O95551. inhibition, % at 12.8 µM. recombinant TDP2, T5PNP hydrolysis, p-nitrophenol absorbance 415 nm. AID 720702. actives 0.34% (n = 370,000);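 active means inhibition above the mean of all tested compounds plus 3 SD, set per campaign, cut at about 25% in these data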
Target sequence (O95551 whole entry, looked up): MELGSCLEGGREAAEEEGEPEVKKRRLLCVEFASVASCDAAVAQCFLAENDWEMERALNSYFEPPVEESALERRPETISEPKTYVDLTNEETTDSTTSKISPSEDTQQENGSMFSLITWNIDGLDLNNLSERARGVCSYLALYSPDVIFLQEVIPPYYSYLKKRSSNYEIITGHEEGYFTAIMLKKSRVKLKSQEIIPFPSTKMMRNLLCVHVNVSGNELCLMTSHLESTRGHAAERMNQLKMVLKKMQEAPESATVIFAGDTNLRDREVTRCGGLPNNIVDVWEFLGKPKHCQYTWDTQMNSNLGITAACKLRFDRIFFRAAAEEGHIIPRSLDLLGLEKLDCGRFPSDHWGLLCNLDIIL
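Assay system: recombinant human TDP2 / Reagent: T5PNP substrate at 5 mM, a TopII-DNA adduct mimic / Measured by: epi absorbance from released p-nitrophenol / Evaluation: % inhibition relative to enzyme-containing and enzyme-free wells / Control set: enzyme-free and DMSO wells / Replicates: each compound tested once, singlicate / Schedule: enzyme reaction with compound for 2 h at 37 °C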
UHRF1 binding – UHRF1 methyl-DNA binding inhibition | UHRF1 binding to methylated oligo, TR-FRET | inhibition, % at 4.4 µM | actives 0.75% (n = 370,000) | AID 687016 | Q96T88; in the data active means inhibition above about 21%;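 further: UHRF1 SRA domain binding a hemimethylated CpG hairpin DNA probe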
LEDGF integ inh – blocks HIV-1 LEDGF/p75-dependent DNA integration; inhibition, % at 3.7 µM; TR-FRET IN-LEDGF/p75 DNA integration, Eu/Cy5; actives 0.64% (n = 370,000); AID 743269;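 active means inhibition above the screen-wide mean plus 3 SD, cut at about 13% in these data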;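 further: signal is the Cy5 over europium emission ratio at 671 and 618 nm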
NSD2 inh – NSD2 (human) methyltransferase inhibition. O96028. NSD2 peptide methylation, AlphaScreen, 120 min. inhibition, % at 12.5 µM. actives 0.54% (n = 310,000). AID 743445; in the data active means inhibition above about 50%
Of the large screens only hits and unclear results are named; the others gave an inactive call. Rows were chosen to be rich in hits. Some 1.9% of all compounds tested hit in one or more screens of this group.

CC(=O)N1CCN(c2ccc(NCc3ccc(Br)o3)cc2)CC1	LEDGF integ inh 28.1 (no result: NSD2 inh)
CN1CCOc2ccc(S(=O)(=O)NCCc3ccc(Cl)cc3)cc21	UHRF1 binding 29.8
CCN(CCn1cccn1)C(=O)c1cc(COc2cc(C)ccc2C)on1	UHRF1 binding 31
Cc1cc(C)n(CCNC(=O)C2CCC(=O)N(Cc3ccc(Cl)cc3)C2)n1 (stereo not drawn)	CASP6 VEID inh 63
CO[C@H]1CN(C)C(=O)c2cc(NC(C)=O)ccc2OC[C@H](C)N(C(=O)c2ccc(F)cc2)C[C@@H]1C	none (no result: MBD2 inh, TDP2 inh, UHRF1 binding, LEDGF integ inh, NSD2 inh)
O=C(C[C@@H]1C=C[C@H](NC(=O)C2CC2)[C@H](CO)O1)Nc1nccs1	CASP6 VEID inh 83 (no result: MBD2 inh, TDP2 inh, UHRF1 binding, LEDGF integ inh, NSD2 inh)
C=Cc1ccc(Cn2c(C)c(C(=O)NCCC#N)sc2=O)cc1	none (no result: NSD2 inh)
CCOCC(=O)Nc1nc2ccc(OC)cc2s1	none (no result: CASP6 VEID inh)
CC1=NN(c2cccc([N+](=O)[O-])c2)C(=O)C1	none
C[C@@H](NC(=O)CN1C(=O)c2ccccc2S1(=O)=O)c1ccccc1	none
COc1ccc(NC(=O)Nc2ccc3c(c2)C(=O)N([C@H](C)CO)C[C@H](C)[C@H](CN(C)C(=O)Nc2ccc(OC)cc2)O3)cc1	none (no result: MBD2 inh, TDP2 inh, UHRF1 binding, LEDGF integ inh, NSD2 inh)
C[C@@H]1CN([C@@H](C)CO)C(=O)c2cccc(NC(=O)Nc3cccc4ccccc34)c2O[C@H]1CN(C)CC1CC1	CASP6 VEID inh 38 (no result: MBD2 inh, TDP2 inh, UHRF1 binding, LEDGF integ inh, NSD2 inh)
Cc1ccc(S(=O)(=O)N2C[C@H]3N(C(=O)OC(C)C)N(C(=O)OC(C)C)C[C@H](OC(=O)NCc4ccccc4F)[C@@]3(O)C2)cc1	UHRF1 binding 21.6 (no result: NSD2 inh)
CN(c1ncc(C(F)(F)F)cc1Cl)n1cc(C(N)=O)c2ccccc2c1=O	NSD2 inh 110 (no result: CASP6 VEID inh)
CSc1ccccc1C(=O)Nc1cccc(C(C)O)c1 (stereo not drawn)	UHRF1 binding 21.4
COc1ccc(Br)cc1C(=O)Nc1ccccc1N1CCN(C(=O)c2ccccc2)CC1	none
CN1C(=O)c2cc(NC(=O)C3CCOCC3)ccc2OC[C@H]2O[C@@H](CC(=O)NCc3ccccc3F)CC[C@H]21	none (no result: MBD2 inh, TDP2 inh, UHRF1 binding, LEDGF integ inh, NSD2 inh)
CN(CCO)c1ccc(C=NNc2ccc([N+](=O)[O-])cc2S(=O)(=O)Nc2ccccc2C(=O)O)cc1	CASP6 VEID inh 37.3 (no result: NSD2 inh)
O=S(=O)(N[C@@H]1CC[C@@H](CCn2cc(C3CC3)nn2)O[C@@H]1CO)c1ccc(F)cc1	none (no result: MBD2 inh, TDP2 inh, UHRF1 binding, LEDGF integ inh, NSD2 inh)
COc1ccc(S(=O)(=O)N[C@@H]2CC[C@H](CCNC(=O)Cc3ccccn3)O[C@@H]2CO)cc1	none (no result: MBD2 inh, TDP2 inh, UHRF1 binding, LEDGF integ inh, NSD2 inh)
CC(C)C(=O)C1=Cc2cccc([N+](=O)[O-])c2OC1N1CCOCC1 (stereo not drawn)	CASP6 VEID inh 37
COc1ccccc1CCC(=O)Nc1ccc2c(c1)CN(CCCn1cccn1)CC2	CASP6 VEID inh 99
OC[C@H]1[C@H](c2ccc(-c3ccccc3F)cc2)[C@H]2CN(Cc3cccnc3)CCCCN21	CASP6 VEID inh 47 (no result: MBD2 inh, TDP2 inh, UHRF1 binding, LEDGF integ inh, NSD2 inh)
Cc1ccc(CNC(=O)C2CCN(S(=O)(=O)c3c(C)noc3/C=C/c3ccco3)CC2)cc1	none (no result: NSD2 inh)
CCOC(=O)C1=C(C)NC(C)=C(C(=O)OCC)C1C(=O)OCC(=O)NC(C)c1ccccc1 (stereo not drawn)	CASP6 VEID inh 46
O=C(C[C@@H]1C[C@@H]2c3cc(NC(=O)Nc4ccccc4F)ccc3O[C@@H]2[C@@H](CO)O1)NCc1cc(F)ccc1F	none (no result: MBD2 inh, TDP2 inh, UHRF1 binding, LEDGF integ inh, NSD2 inh)
Cc1cc(C)c2cc(CN(Cc3ccco3)C(=S)NCC3CCCO3)c(=O)[nH]c2c1 (stereo not drawn)	UHRF1 binding 44.8 (no result: NSD2 inh)
CCCCn1c(N)c(N(CCOC)C(=O)C2CCN(S(=O)(=O)c3ccc(Cl)cc3)CC2)c(=O)[nH]c1=O	UHRF1 binding 24
COc1ccc(S(=O)(=O)N(C)C[C@@H]2Oc3c(NC(=O)C4CC4)cccc3C(=O)N([C@H](C)CO)C[C@H]2C)cc1	none (no result: MBD2 inh, TDP2 inh, UHRF1 binding, LEDGF integ inh, NSD2 inh)
C[C@@H]1CN([C@@H](C)CO)S(=O)(=O)c2ccc(C3=CCCCC3)cc2O[C@H]1CN(C)C(=O)CC1CC1	none (no result: MBD2 inh, TDP2 inh, UHRF1 binding, LEDGF integ inh, NSD2 inh)
C[C@H]1CN([C@@H](C)CO)S(=O)(=O)c2ccc(C#CCC3CCCC3)cc2O[C@H]1CN(C)C(=O)c1cnccn1	none (no result: MBD2 inh, TDP2 inh, UHRF1 binding, LEDGF integ inh, NSD2 inh)
COc1ccc(CN2CCN(c3ncnc4scc(-c5ccc(F)cc5)c34)CC2)cc1	none
COC(=O)C1CC(=O)N(c2ccc(OCc3ccccc3Cl)cc2)C1 (stereo not drawn)	UHRF1 binding 24
C[C@H]1CN([C@@H](C)CO)S(=O)(=O)c2ccc(-c3cccc(C#N)c3)cc2O[C@@H]1CN(C)C(=O)c1ccncc1	none (no result: MBD2 inh, TDP2 inh, UHRF1 binding, LEDGF integ inh, NSD2 inh)
COCC(=O)N(C)C[C@@H]1Oc2ncc(-c3ccc(C)cc3)cc2C(=O)N([C@H](C)CO)C[C@H]1C	none (no result: MBD2 inh, TDP2 inh, UHRF1 binding, LEDGF integ inh, NSD2 inh)
O=C(O)c1ccc(N/N=C/C=C/c2ccccc2)cc1	UHRF1 binding 21.1
CCOC(=O)/C(C#N)=C/c1c(N2CCN(c3cccc(Cl)c3)CC2)nc2c(C)cccn2c1=O	CASP6 VEID inh 53 (no result: NSD2 inh)
CC(C)NC(=O)Nc1ccc2c(c1)C(=O)N([C@H](C)CO)C[C@H](C)[C@H](CN(C)Cc1ccccc1)O2	none (no result: MBD2 inh, TDP2 inh, UHRF1 binding, LEDGF integ inh, NSD2 inh)
CCCCn1c(N)c(N(CCOC)C(=O)C2CCN(S(=O)(=O)c3ccc(F)cc3)CC2)c(=O)[nH]c1=O	none
COc1c(C)cc(Br)cc1C(=O)Nc1ccccc1N1CCN(C(=O)c2ccccc2)CC1	UHRF1 binding 55
CC(O)(CC(=O)CC(=O)c1ccccc1)c1ccccc1 (stereo not drawn)	UHRF1 binding 43.3
CC(CCN1CCC(CN2C(=S)NCC2Cc2ccccc2)CC1)c1ccccc1 (stereo not drawn)	UHRF1 binding 21 (no result: NSD2 inh)
Nc1cc(Cl)ccc1Oc1ccc(Cl)cc1	none (no result: CASP6 VEID inh)
CCN(CCNC(=O)c1ccc(C#N)cc1)c1cccc(C)c1	none (no result: MBD2 inh, CASP6 VEID inh, TDP2 inh, UHRF1 binding, LEDGF integ inh)
CS(=O)(=O)Nc1ccc2c(c1)[C@H]1C[C@H](CC(=O)NCCN3CCCCC3)O[C@H](CO)[C@H]1O2	none (no result: MBD2 inh, TDP2 inh, UHRF1 binding, LEDGF integ inh, NSD2 inh)
COCC(=O)N1CC(=O)N2[C@@H](CO)[C@H](c3ccc(C#CC4CCCCC4)cc3)[C@@H]2C1	none (no result: MBD2 inh, TDP2 inh, UHRF1 binding, LEDGF integ inh, NSD2 inh)
C[C@H](CO)N1C[C@H](C)[C@H](CN(C)S(C)(=O)=O)OCCCC[C@H](C)Oc2ccc(NS(=O)(=O)c3ccc(F)cc3)cc2C1=O	none (no result: MBD2 inh, TDP2 inh, UHRF1 binding, LEDGF integ inh, NSD2 inh)
C=CC1=C(C(=O)O)N2C(=O)[C@@H](NC(=O)/C(=N\O)c3csc(N)n3)[C@H]2SC1 (stereo in doubt)	CASP6 VEID inh 87.5 (no result: NSD2 inh)
Cc1ccc(C)c(C(=O)CCC(=O)OCn2nnc3ccccc3c2=O)c1	none
CC(=O)NC(Cc1ccccc1C)C(=O)NC1CCN(c2c3c(nc4ncnn24)CCC3)CC1 (stereo not drawn)	UHRF1 binding 39.2 (no result: NSD2 inh)
COc1ccc(F)cc1C1=CC(=O)C[C@H](c2ccc3c(c2)OCO3)C1	CASP6 VEID inh 52.1 (no result: NSD2 inh)
C[C@@H]1CCCCO[C@@H](CN(C)C(=O)Nc2ccc(C(F)(F)F)cc2)[C@H](C)CN([C@H](C)CO)C(=O)c2cc(NC(=O)Nc3ccccc3)ccc2O1	none (no result: MBD2 inh, TDP2 inh, UHRF1 binding, LEDGF integ inh, NSD2 inh)
FC(F)(F)c1ccc(Cl)c(-n2c(-c3cc(-c4ccco4)[nH]n3)n[nH]c2=S)c1	CASP6 VEID inh 69.1
CC(C)C1Nc2ccc(S(N)(=O)=O)cc2C2C=CCC21 (stereo not drawn)	none (no result: CASP6 VEID inh)
CCN(CCNCC(O)COCc1ccc(Cl)cc1)c1cccc(C)c1 (stereo not drawn)	UHRF1 binding 29
